Measured values as given in ChEMBL document CHEMBL1154181 (J Med Chem, 2009).

Legend:
[1] = target: T1, Alpha-1A adrenergic receptor (Rattus norvegicus) (UniProt P43140); assay: Inhibition of [3H]prazosin binding to adrenergic alpha1A receptor in Wistar rat submaxillary gland at 10 uM after 60 mins
T1 sequence (whole entry): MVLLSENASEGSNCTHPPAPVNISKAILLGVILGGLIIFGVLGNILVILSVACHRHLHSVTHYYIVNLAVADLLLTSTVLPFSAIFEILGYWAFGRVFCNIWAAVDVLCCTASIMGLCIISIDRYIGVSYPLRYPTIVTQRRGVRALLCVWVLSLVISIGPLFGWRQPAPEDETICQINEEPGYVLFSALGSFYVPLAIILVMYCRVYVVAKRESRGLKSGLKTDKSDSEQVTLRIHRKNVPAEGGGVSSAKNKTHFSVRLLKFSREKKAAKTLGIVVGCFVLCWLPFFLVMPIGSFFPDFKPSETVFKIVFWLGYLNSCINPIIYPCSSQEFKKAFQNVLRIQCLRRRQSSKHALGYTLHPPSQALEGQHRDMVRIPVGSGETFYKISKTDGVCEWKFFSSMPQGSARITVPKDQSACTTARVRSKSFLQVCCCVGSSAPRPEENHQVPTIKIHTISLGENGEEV
How it was run: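 Wistar rat submaxillary gland membranes with 0.25 nM [3H]-prazosin. Nonspecific binding defined by 10 μM phentolamine. Buffer 50 mM Tris-HCl pH 7.4, 0.5 mM EDTA. Incubated 60 min at 25 °C, then filtered and counted. Duplicate; 1% DMSO final.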

[2] = system: Mus musculus; assay: (§1) Antinociceptive activity against radiant heat-induced nociception in po dosed CD1 mouse assessed as increase in tail withdrawal latency measured after 15 to 120 mins postdose by tail flick test in presence of 2 mg/kg, ip alpha-2-adrenergic receptor antagonist yohimbine hydrochloride administered 30 mins before compound infusion; assay type: functional
How it was run: (§2)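 Antagonist given ip 30 min before oral dosing (naloxone 1, mecamylamine 2, yohimbine 2, CGP 35348 50 mg/kg). Tail flick with radiant heat at the tail tip, cut-off 15 s; latencies at 15–120 min converted to %MPE. Peak-time quantal response (≥50% MPE); ED50 from at least four groups of six male CD-1 mice.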

[3] = system: Mus musculus; assay: Antinociceptive activity against radiant heat-induced nociception in CD1 mouse assessed as tail withdrawal latency at 1 mg/kg, po measured after 15 to 120 mins postdose by tail flick test; assay type: functional
How it was run: (§3)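 Male CD-1 mice (25–30 g), dosed orally at 1 mg/kg. Tail flick: radiant heat focused 3–4 cm from the tail tip, cut-off 15 s at 15 V. Hot plate: 48.5 ± 0.1 °C, licking, paw jerk or jump, cut-off 60 s. Baseline is the mean of three readings 15 min apart. Latency followed to 120 min (tail) or 90 min (plate); data as %MPE.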

[4] = system: Mus musculus; assay: Antinociceptive activity against thermal nociception in po dosed CD1 mouse assessed as increase in latency period to elicit jumping or hind paw licking measured after 15 to 90 mins postdose by hot plate method in presence of 2 mg/kg, ip nicotinic receptor antagonist mecamylamine hydrochloride administered 30 mins before compound infusion; assay type: functional
How it was run: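 Antagonist given ip 30 min before oral dosing (naloxone 1, mecamylamine 2, yohimbine 2, CGP 35348 50 mg/kg). Hot plate at 48.5 ± 0.1 °C inside a cylinder, cut-off 60 s; latencies at 15–90 min as %MPE. Peak-time quantal response (≥50% MPE); ED50 from at least four groups of six male CD-1 mice.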

[5] = system: Mus musculus; assay: Antinociceptive activity against radiant heat-induced nociception in icv dosed CD1 mouse assessed as increase in tail withdrawal latency measured after 15 to 120 mins postdose by tail flick test; assay type: functional
How it was run: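 Male CD-1 mice anesthetized with ketamine-xylazine (80 + 10 mg/kg ip). Dosed into the right lateral ventricle (+2 mm ML, −0.3 mm AP to bregma, 2 mm depth). Tail flick with radiant heat, cut-off 15 s. Latency read at 15–120 min as %MPE.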

[6] = system: Mus musculus; assay: Ratio of compound ED50 to morphine ED50 for antinociceptive activity against radiant heat-induced nociception in icv dosed CD1 mouse; assay type: functional
How it was run: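 Male CD-1 mice (25–30 g) given the compound or morphine hydrochloride into the right lateral ventricle. Tail flick used radiant heat focused 3–4 cm from the tail tip, with a 15 s cutoff, and latency was read at 15–120 min. %MPE was made quantal at peak time. ED50 came from at least four groups of six mice, and both ED50s were obtained the same way.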

[7] = target: T2, Alpha-1A adrenergic receptor (Rattus norvegicus, UniProt P43140); assay: Displacement of [3H]prazosin from adrenergic alpha1A receptor in Wistar rat submaxillary gland after 60 mins; assay type: tissue-based
T2 sequence (P43140 whole entry): T1 sequence (whole entry)

[8] = system: Mus musculus; assay: Antinociceptive activity against thermal nociception in po dosed CD1 mouse assessed as increase in latency period to elicit jumping or hind paw licking measured after 15 to 90 mins postdose by hot plate method; assay type: functional
[9] = target: T3, Alpha-2A adrenergic receptor (Homo sapiens, UniProt P08913); assay: Displacement of [3H][…] from human recombinant adrenergic alpha2A receptor expressed in insect Sf9 cells after 60 mins
T3 sequence (P08913 whole entry): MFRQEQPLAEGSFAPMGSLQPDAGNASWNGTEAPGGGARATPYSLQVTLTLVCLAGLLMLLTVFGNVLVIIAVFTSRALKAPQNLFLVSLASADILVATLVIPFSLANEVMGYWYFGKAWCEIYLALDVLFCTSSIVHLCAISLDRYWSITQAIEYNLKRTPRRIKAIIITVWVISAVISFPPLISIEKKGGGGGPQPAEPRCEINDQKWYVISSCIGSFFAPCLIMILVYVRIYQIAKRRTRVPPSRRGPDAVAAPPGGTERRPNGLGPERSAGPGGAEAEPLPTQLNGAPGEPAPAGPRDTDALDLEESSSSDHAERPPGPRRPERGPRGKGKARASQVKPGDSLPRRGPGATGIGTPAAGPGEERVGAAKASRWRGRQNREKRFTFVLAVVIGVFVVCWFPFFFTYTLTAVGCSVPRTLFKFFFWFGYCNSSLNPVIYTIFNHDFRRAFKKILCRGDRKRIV

[10] = system: Mus musculus; assay: as §1, with “of 1” for “of 2”, “ip opioid” for “ip alpha-2-adrenergic”, “antagonist naloxone” for “antagonist yohimbine”; assay type: functional; how it was run: as §2
[11] = system: Mus musculus; assay: as §1, with “nicotinic” for “alpha-2-adrenergic”, “mecamylamine” for “yohimbine”; assay type: functional; how it was run: as §2
[12] = system: Mus musculus; assay: Antinociceptive activity against radiant heat-induced nociception in po dosed CD1 mouse assessed as increase in tail withdrawal latency measured after 15 to 120 mins postdose by tail flick test; assay type: functional
How it was run: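 Male CD-1 mice, 25–30 g; oral dosing. Radiant heat focused 3–4 cm from tail tip of hand-restrained mice; tail withdrawal latency recorded, cutoff 15 s at 15 V. Baseline = mean of three readings 15 min apart; latency at 15–120 min.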

[13] = system: Mus musculus; assay: Antinociceptive activity against thermal nociception in po dosed CD1 mouse assessed as latency period to elicit jumping or hind paw licking at 1 mg/kg, po measured after 15 to 90 mins postdose by hot plate method; assay type: functional; how it was run: as §3

Structure (SMILES): C=Cc1c(C)nn(CCCN2CCN(c3ccc(C)cc3)CC2)c(=O)c1N
- Emax [1]: 101%
- ED50 [2]: 6.1 mg/kg
- Activity [3]: 30 min
- ED50 [4]: 0.7 mg/kg
- ED50 [5]: 3.5 µg
- Ratio ED50 [6]: 3
- IC50 [7]: 56 nM
- ED50 [8]: 0.5 mg/kg
- IC50 [9]: 320 nM
- ED50 [10]: 1.2 mg/kg
- ED50 [11]: 2.3 mg/kg
- ED50 [12]: 0.8 mg/kg
- Activity [13]: 30 min
